According to ChEMBL document CHEMBL4613327, “Sulfonamide Inhibitors of Human Carbonic Anhydrases Designed through a Three-Tails Approach: Improving Ligand/Isoform Matching and Selectivity of Action” (J Med Chem, 2020):

Organism: Homo sapiens
Assay: Selectivity index, ratio of Ki for inhibition of human CA4 to Ki for inhibition of human CA12
Procedure, shortened: (§1)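 Ratio of Ki values. Each Ki came from stopped-flow CA-catalysed CO2 hydration with recombinant in-house hCA isoforms, phenol red 0.2 mM read at 557 nm, 20 mM Hepes pH 7.5, 20 mM Na2SO4, and CO2 1.7–17 mM. Inhibitor and enzyme were preincubated 15 min at room temperature. Initial rates, less the uncatalysed rate, were fit by nonlinear least squares with Cheng–Prusoff. Mean of ≥3 determinations.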
In the case of `CCCCCCCC/C=C\CCCCCCCCNC(=O)CCN(CCc1ccccc1)CC(=O)N(CCc1ccc(S(N)(=O)=O)cc1)Cc1ccco1`, the Ratio Ki is reported as 329. For `CCCCCN(CCCCC)CCC(=O)N(CCc1ccc(S(N)(=O)=O)cc1)Cc1ccccc1`, the Ratio Ki was 32.4. `N#CCCN(CCc1ccccc1)CC(=O)N(CCc1ccc(S(N)(=O)=O)cc1)Cc1ccco1` showed a Ratio Ki of 52.6. In the case of `N#CCCN(CCc1ccccc1)CC(=O)N(CCc1ccc(S(N)(=O)=O)cc1)Cc1ccc2ccccc2c1`, the Ratio Ki is reported as 58.8. `NS(=O)(=O)c1ccc(CCN(Cc2ccccc2)C(=O)CN(Cc2ccccc2)Cc2ccccc2)cc1` was tested, and the Ratio Ki was over 101.

Organism: Homo sapiens
Assay: Selectivity index, ratio of Ki for inhibition of human CA1 to Ki for inhibition of human CA4
Procedure, shortened: as §1
Compound `CCCCCCCC/C=C\CCCCCCCCNC(=O)CCN(CCc1ccccc1)CC(=O)N(CCc1ccc(S(N)(=O)=O)cc1)Cc1ccco1` has a Ratio Ki of 0.4. `CCCCCN(CCCCC)CCC(=O)N(CCc1ccc(S(N)(=O)=O)cc1)Cc1ccccc1` was tested, and the Ratio Ki was 0.2. Compound `N#CCCN(CCc1ccccc1)CC(=O)N(CCc1ccc(S(N)(=O)=O)cc1)Cc1ccco1` has a Ratio Ki of 0.7. Compound `N#CCCN(CCc1ccccc1)CC(=O)N(CCc1ccc(S(N)(=O)=O)cc1)Cc1ccc2ccccc2c1` has a Ratio Ki of 0.2. For `NS(=O)(=O)c1ccc(CCN(Cc2ccccc2)C(=O)CN(Cc2ccccc2)Cc2ccccc2)cc1`, the Ratio Ki was under 0.09.

Each compound was assayed against Carbonic anhydrase 4 (Homo sapiens, UniProt P22748) (assay: Inhibition of human CA4 preincubated for 15 mins by stopped-flow CO2 hydration kinetic assay based Cheng-Prusoff equation analysis).
Sequence of Carbonic anhydrase 4 (P22748 whole entry): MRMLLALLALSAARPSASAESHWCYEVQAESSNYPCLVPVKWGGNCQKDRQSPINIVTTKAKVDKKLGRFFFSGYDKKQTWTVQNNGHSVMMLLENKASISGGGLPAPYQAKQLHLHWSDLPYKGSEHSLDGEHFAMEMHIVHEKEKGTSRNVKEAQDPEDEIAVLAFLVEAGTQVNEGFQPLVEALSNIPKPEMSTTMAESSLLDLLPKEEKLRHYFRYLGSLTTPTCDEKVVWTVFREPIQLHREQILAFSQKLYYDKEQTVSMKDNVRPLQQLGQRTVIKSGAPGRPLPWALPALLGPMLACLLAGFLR
`CCCCCCCC/C=C\CCCCCCCCNC(=O)CCN(CCc1ccccc1)CC(=O)N(CCc1ccc(S(N)(=O)=O)cc1)Cc1ccco1` was tested, and the Ki was 1810 nM. In the case of `CCCCCN(CCCCC)CCC(=O)N(CCc1ccc(S(N)(=O)=O)cc1)Cc1ccccc1`, the Ki is reported as 3240 nM. Compound `N#CCCN(CCc1ccccc1)CC(=O)N(CCc1ccc(S(N)(=O)=O)cc1)Cc1ccco1` has a Ki of 457 nM. In the case of `N#CCCN(CCc1ccccc1)CC(=O)N(CCc1ccc(S(N)(=O)=O)cc1)Cc1ccc2ccccc2c1`, the Ki is reported as 3810 nM. Work on `NS(=O)(=O)c1ccc(CCN(Cc2ccccc2)C(=O)CN(Cc2ccccc2)Cc2ccccc2)cc1` yielded a Ki of over 10000 nM. In the case of `NS(=O)(=O)c1ccc(CCNCc2ccccc2)cc1`, the Ki is reported as 2850 nM.

Organism: Homo sapiens
Assay: Selectivity index, ratio of Ki for inhibition of human CA2 to Ki for inhibition of human CA4
Procedure, shortened: as §1
`CCCCCCCC/C=C\CCCCCCCCNC(=O)CCN(CCc1ccccc1)CC(=O)N(CCc1ccc(S(N)(=O)=O)cc1)Cc1ccco1` showed a Ratio Ki of 0.07. Compound `CCCCCN(CCCCC)CCC(=O)N(CCc1ccc(S(N)(=O)=O)cc1)Cc1ccccc1` has a Ratio Ki of 0.2. In the case of `N#CCCN(CCc1ccccc1)CC(=O)N(CCc1ccc(S(N)(=O)=O)cc1)Cc1ccco1`, the Ratio Ki is reported as 0.2. `NS(=O)(=O)c1ccc(CCN(Cc2ccccc2)C(=O)CN(Cc2ccccc2)Cc2ccccc2)cc1` gave a Ratio Ki of under 0.04.

Organism: Homo sapiens
Assay: Selectivity index, ratio of Ki for inhibition of human CA1 to Ki for inhibition of human CA2
Procedure, shortened: as §1
`CCCCCCCC/C=C\CCCCCCCCNC(=O)CCN(CCc1ccccc1)CC(=O)N(CCc1ccc(S(N)(=O)=O)cc1)Cc1ccco1` gave a Ratio Ki of 5.6. For `CCCCCN(CCCCC)CCC(=O)N(CCc1ccc(S(N)(=O)=O)cc1)Cc1ccccc1`, the Ratio Ki was 1.1. `N#CCCN(CCc1ccccc1)CC(=O)N(CCc1ccc(S(N)(=O)=O)cc1)Cc1ccco1` gave a Ratio Ki of 4.1. For `N#CCCN(CCc1ccccc1)CC(=O)N(CCc1ccc(S(N)(=O)=O)cc1)Cc1ccc2ccccc2c1`, the Ratio Ki was 2.8. In the case of `NS(=O)(=O)c1ccc(CCN(Cc2ccccc2)C(=O)CN(Cc2ccccc2)Cc2ccccc2)cc1`, the Ratio Ki is reported as 2.1.

Organism: Homo sapiens
Assay: Selectivity index, ratio of Ki for inhibition of human CA1 to Ki for inhibition of human CA12
Procedure, shortened: as §1
In the case of `CCCCCCCC/C=C\CCCCCCCCNC(=O)CCN(CCc1ccccc1)CC(=O)N(CCc1ccc(S(N)(=O)=O)cc1)Cc1ccco1`, the Ratio Ki is reported as 134. `CCCCCN(CCCCC)CCC(=O)N(CCc1ccc(S(N)(=O)=O)cc1)Cc1ccccc1` gave a Ratio Ki of 5.6. In the case of `N#CCCN(CCc1ccccc1)CC(=O)N(CCc1ccc(S(N)(=O)=O)cc1)Cc1ccco1`, the Ratio Ki is reported as 34.6. `N#CCCN(CCc1ccccc1)CC(=O)N(CCc1ccc(S(N)(=O)=O)cc1)Cc1ccc2ccccc2c1` showed a Ratio Ki of 10.5. For `NS(=O)(=O)c1ccc(CCN(Cc2ccccc2)C(=O)CN(Cc2ccccc2)Cc2ccccc2)cc1`, the Ratio Ki was 8.8.

These compounds were tested against Carbonic anhydrase 2 (Homo sapiens, UniProt P00918) (assay: Inhibition of human CA2 preincubated for 15 mins by stopped-flow CO2 hydration kinetic assay based Cheng-Prusoff equation analysis).
With `CCCCCCCC/C=C\CCCCCCCCNC(=O)CCN(CCc1ccccc1)CC(=O)N(CCc1ccc(S(N)(=O)=O)cc1)Cc1ccco1` the Ki was 132 nM. `CCCCCN(CCCCC)CCC(=O)N(CCc1ccc(S(N)(=O)=O)cc1)Cc1ccccc1` was tested, and the Ki was 523 nM. In the case of `N#CCCN(CCc1ccccc1)CC(=O)N(CCc1ccc(S(N)(=O)=O)cc1)Cc1ccco1`, the Ki is reported as 73.2 nM. `N#CCCN(CCc1ccccc1)CC(=O)N(CCc1ccc(S(N)(=O)=O)cc1)Cc1ccc2ccccc2c1` showed a Ki of 248 nM. In the case of `NS(=O)(=O)c1ccc(CCN(Cc2ccccc2)C(=O)CN(Cc2ccccc2)Cc2ccccc2)cc1`, the Ki is reported as 412 nM.

The compounds below were run against Carbonic anhydrase 12 (Homo sapiens, UniProt O43570) (assay: Inhibition of human CA12 preincubated for 15 mins by stopped-flow CO2 hydration kinetic assay based Cheng-Prusoff equation analysis).
Sequence of Carbonic anhydrase 12 (O43570 whole entry): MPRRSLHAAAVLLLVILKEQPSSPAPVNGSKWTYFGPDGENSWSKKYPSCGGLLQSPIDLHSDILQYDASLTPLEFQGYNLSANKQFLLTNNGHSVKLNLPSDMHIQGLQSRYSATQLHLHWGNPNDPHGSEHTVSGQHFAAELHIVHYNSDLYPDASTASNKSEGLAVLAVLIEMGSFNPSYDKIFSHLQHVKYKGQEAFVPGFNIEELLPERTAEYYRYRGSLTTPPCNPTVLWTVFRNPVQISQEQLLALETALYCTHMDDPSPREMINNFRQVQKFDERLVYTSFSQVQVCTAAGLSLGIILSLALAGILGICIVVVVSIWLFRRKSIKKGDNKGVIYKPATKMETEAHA
`CCCCCCCC/C=C\CCCCCCCCNC(=O)CCN(CCc1ccccc1)CC(=O)N(CCc1ccc(S(N)(=O)=O)cc1)Cc1ccco1` gave a Ki of 5.5 nM. Compound `CCCCCN(CCCCC)CCC(=O)N(CCc1ccc(S(N)(=O)=O)cc1)Cc1ccccc1` has a Ki of 100 nM. With `N#CCCN(CCc1ccccc1)CC(=O)N(CCc1ccc(S(N)(=O)=O)cc1)Cc1ccco1` the Ki was 8.7 nM. For `N#CCCN(CCc1ccccc1)CC(=O)N(CCc1ccc(S(N)(=O)=O)cc1)Cc1ccc2ccccc2c1`, the Ki was 64.9 nM. With `NS(=O)(=O)c1ccc(CCN(Cc2ccccc2)C(=O)CN(Cc2ccccc2)Cc2ccccc2)cc1` the Ki was 98.8 nM. `NS(=O)(=O)c1ccc(CCNCc2ccccc2)cc1` was tested, and the Ki was 65.4 nM.

Each compound was assayed against Carbonic anhydrase 1 (Homo sapiens, UniProt P00915) (assay: Inhibition of human CA1 preincubated for 15 mins by stopped-flow CO2 hydration kinetic assay based Cheng-Prusoff equation analysis).
Sequence of Carbonic anhydrase 1 (P00915 whole entry): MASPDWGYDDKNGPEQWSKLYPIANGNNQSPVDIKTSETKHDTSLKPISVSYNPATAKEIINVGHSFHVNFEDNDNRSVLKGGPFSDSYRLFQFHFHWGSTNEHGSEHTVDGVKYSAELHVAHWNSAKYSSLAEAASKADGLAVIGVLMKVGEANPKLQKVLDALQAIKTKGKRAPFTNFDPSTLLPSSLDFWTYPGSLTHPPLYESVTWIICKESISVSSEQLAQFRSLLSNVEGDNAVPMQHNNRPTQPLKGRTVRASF
`CCCCCCCC/C=C\CCCCCCCCNC(=O)CCN(CCc1ccccc1)CC(=O)N(CCc1ccc(S(N)(=O)=O)cc1)Cc1ccco1` gave a Ki of 738 nM. In the case of `CCCCCN(CCCCC)CCC(=O)N(CCc1ccc(S(N)(=O)=O)cc1)Cc1ccccc1`, the Ki is reported as 564 nM. With `N#CCCN(CCc1ccccc1)CC(=O)N(CCc1ccc(S(N)(=O)=O)cc1)Cc1ccco1` the Ki was 301 nM. Work on `N#CCCN(CCc1ccccc1)CC(=O)N(CCc1ccc(S(N)(=O)=O)cc1)Cc1ccc2ccccc2c1` yielded a Ki of 685 nM. `NS(=O)(=O)c1ccc(CCN(Cc2ccccc2)C(=O)CN(Cc2ccccc2)Cc2ccccc2)cc1` was tested, and the Ki was 866 nM.

Organism: Homo sapiens
Assay: Selectivity index, ratio of Ki for inhibition of human CA2 to Ki for inhibition of human CA12
Procedure, shortened: as §1
Work on `CCCCCCCC/C=C\CCCCCCCCNC(=O)CCN(CCc1ccccc1)CC(=O)N(CCc1ccc(S(N)(=O)=O)cc1)Cc1ccco1` yielded a Ratio Ki of 24. With `CCCCCN(CCCCC)CCC(=O)N(CCc1ccc(S(N)(=O)=O)cc1)Cc1ccccc1` the Ratio Ki was 5.2. `N#CCCN(CCc1ccccc1)CC(=O)N(CCc1ccc(S(N)(=O)=O)cc1)Cc1ccco1` showed a Ratio Ki of 8.4. `N#CCCN(CCc1ccccc1)CC(=O)N(CCc1ccc(S(N)(=O)=O)cc1)Cc1ccc2ccccc2c1` was tested, and the Ratio Ki was 3.8.
